Assay results reported in ChEMBL document CHEMBL3217512, “Indole/triazole conjugates are selective inhibitors and inducers of bacterial biofilms” (Medchemcomm, 2013).

Experiments:
Staphylococcus aureus [1] = assay: Antimicrobial activity against Staphylococcus aureus 29213 assessed as effect on planktonic growth at PC25 after 2 to 24 hrs by colony count method; format: organism-based; conditions: in vivo
Staphylococcus aureus [2] = assay: Antimicrobial activity against Staphylococcus aureus 29213 assessed as effect on planktonic growth at PC75 after 2 to 24 hrs by colony count method; format: organism-based; conditions: in vivo
Acinetobacter baumannii [3] = assay: Antimicrobial activity against Acinetobacter baumannii 19606 assessed as effect on planktonic growth at IC50 after 2 to 24 hrs by colony count method; design: species or system ATCC 19606
Escherichia coli [4] = assay: Inhibition of biofilm formation in Escherichia coli K-12 ER2718 at 150 uM after 24 hrs by crystal violet staining-based assay relative to control; format: functional; conditions: K-12 ER2718, 24 h
Escherichia coli [5] = assay: Antimicrobial activity against Escherichia coli K-12 ER2718 assessed as effect on planktonic growth at IC50 after 2 to 24 hrs; format: organism-based
Staphylococcus aureus [6] = assay: Antimicrobial activity against Staphylococcus aureus 29213 assessed as effect on planktonic growth at PC25 after 2 to 24 hrs; format: organism-based; conditions: in vivo
Acinetobacter baumannii [7] = assay: Inhibition of biofilm formation in Acinetobacter baumannii 19606 after 24 hrs by crystal violet staining-based assay; format: functional; conditions: ATCC 19606 = CIP 70.34 = JCM 6841, 24 h
How it was run: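 Compounds active in the 150 μM screen were taken into dose-response studies under static conditions with a crystal violet read-out. IC50 is the concentration that inhibits 50% of biofilm growth relative to an untreated control.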

Staphylococcus aureus [8] = assay: Antimicrobial activity against Staphylococcus aureus 29213 assessed as effect on planktonic growth at PC50 after 2 to 24 hrs; format: organism-based; conditions: in vivo
Staphylococcus aureus [9] = assay: Antimicrobial activity against Staphylococcus aureus 29213 assessed as effect on planktonic growth at IC50 after 2 to 24 hrs by colony count method; format: organism-based; conditions: in vivo
Staphylococcus aureus [10] = assay: Antimicrobial activity against methicillin-resistant Staphylococcus aureus BAA 44 assessed as effect on planktonic growth at IC50 after 2 to 24 hrs by colony count method; format: organism-based; conditions: in vivo
Staphylococcus aureus [11] = assay: Antimicrobial activity against methicillin-resistant Staphylococcus aureus BAA 44 assessed as effect on planktonic growth at IC50 after 2 to 24 hrs; format: organism-based; conditions: in vivo
Staphylococcus aureus [12] = assay: Antimicrobial activity against Staphylococcus aureus 29213 assessed as effect on planktonic growth at IC50 after 2 to 24 hrs; format: organism-based; conditions: in vivo
Acinetobacter baumannii [13] = assay: Antimicrobial activity against Acinetobacter baumannii 19606 assessed as effect on planktonic growth at IC50 after 2 to 24 hrs; design: species or system ATCC 19606
Staphylococcus aureus [14] = assay: Antimicrobial activity against Staphylococcus aureus 29213 assessed as effect on planktonic growth at PC50 after 2 to 24 hrs by colony count method; format: organism-based; conditions: in vivo
Staphylococcus aureus [15] = assay: Antimicrobial activity against Staphylococcus aureus 29213 assessed as effect on planktonic growth at PC75 after 2 to 24 hrs; format: organism-based; conditions: in vivo
Staphylococcus aureus [16] = assay: Inhibition of biofilm formation in methicillin-resistant Staphylococcus aureus BAA 44 after 24 hrs by crystal violet staining-based assay; format: functional, organism-based; conditions: BAA 44, 24 h
How it was run: (§1)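 Static biofilm development in MRSA, read out by crystal violet staining against an untreated control. Initial screen at 150 μM. Inhibitors then went to dose-response, with IC50 taken as the concentration giving 50% inhibition of biofilm growth. Induction was judged at 50 μM: under 50% induction counted as "inducer", over 50% as "strong inducer".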

Escherichia coli [17] = assay: Antimicrobial activity against Escherichia coli K-12 ER2718 assessed as effect on planktonic growth at IC50 after 2 to 24 hrs by colony count method; format: organism-based
Staphylococcus aureus [18] = assay: Antimicrobial activity against Staphylococcus aureus 29213 assessed as effect on planktonic growth at 50 uM after 2 to 24 hrs; format: organism-based
How it was run: (§2)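 Growth curve analysis of planktonic bacteria with each biofilm inducer at 50 μM, used to assess toxicity.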

Staphylococcus aureus [19] = assay: Induction of biofilm formation in Staphylococcus aureus 29213 at 50 uM after 24 hrs by crystal violet staining-based assay relative to control; format: functional
How it was run: (§3)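 Static biofilm assay with compounds at 50 μM and crystal violet read-out, relative to an untreated control. Compounds increasing biofilm by less than 50% were called inducers, and by more than 50% strong inducers.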

Staphylococcus aureus [20] = assay: Antimicrobial activity against methicillin-resistant Staphylococcus aureus BAA 44 assessed as effect on planktonic growth at PC50 after 2 to 24 hrs by colony count method; format: organism-based; conditions: in vivo
Staphylococcus aureus [21] = assay: Antimicrobial activity against methicillin-resistant Staphylococcus aureus BAA 44 assessed as effect on planktonic growth at PC25 after 2 to 24 hrs; format: organism-based; conditions: in vivo
Staphylococcus aureus [22] = assay: Antimicrobial activity against methicillin-resistant Staphylococcus aureus BAA 44 assessed as effect on planktonic growth at PC75 after 2 to 24 hrs by colony count method; format: organism-based; conditions: in vivo
Staphylococcus aureus [23] = assay: Induction of biofilm formation in methicillin-resistant Staphylococcus aureus BAA 44 at 50 uM after 24 hrs by crystal violet staining-based assay relative to control; format: functional; how it was run: as §1
Staphylococcus aureus [24] = assay: Inhibition of biofilm formation in Staphylococcus aureus 29213 at 150 uM after 24 hrs by crystal violet staining-based assay relative to control; format: functional; conditions: Staphylococcus aureus, 29213, 24 h
Acinetobacter baumannii [25] = assay: Inhibition of biofilm formation in Acinetobacter baumannii 19606 at 150 uM after 24 hrs by crystal violet staining-based assay relative to control; format: functional; conditions: ATCC 19606 = CIP 70.34 = JCM 6841, 24 h
Staphylococcus aureus [26] = assay: Antimicrobial activity against methicillin-resistant Staphylococcus aureus BAA 44 assessed as effect on planktonic growth at PC75 after 2 to 24 hrs; format: organism-based; conditions: in vivo
Staphylococcus aureus [27] = assay: Antimicrobial activity against methicillin-resistant Staphylococcus aureus BAA 44 assessed as effect on planktonic growth at PC25 after 2 to 24 hrs by colony count method; format: organism-based; conditions: in vivo
Staphylococcus aureus [28] = assay: Antimicrobial activity against methicillin-resistant Staphylococcus aureus BAA 44 assessed as effect on planktonic growth at 50 uM after 2 to 24 hrs; format: organism-based
How it was run: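 Growth-curve analysis of planktonic MRSA in the presence of each biofilm inducer at 50 μM, to check for toxicity.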

Staphylococcus aureus [29] = assay: Antimicrobial activity against methicillin-resistant Staphylococcus aureus BAA 44 assessed as effect on planktonic growth at PC50 after 2 to 24 hrs; format: organism-based; conditions: in vivo
Acinetobacter baumannii [30] = assay: Antimicrobial activity against Acinetobacter baumannii 19606 assessed as effect on planktonic growth at 50 uM after 2 to 24 hrs; design: species or system ATCC 19606; how it was run: as §2
Escherichia coli [31] = assay: Antimicrobial activity against Escherichia coli K-12 ER2718 assessed as effect on planktonic growth at PC75 after 2 to 24 hrs; format: organism-based; conditions: in vivo
Escherichia coli [32] = assay: Antimicrobial activity against Escherichia coli K-12 ER2718 assessed as effect on planktonic growth at PC75 after 2 to 24 hrs by colony count method; format: organism-based; conditions: in vivo
Escherichia coli [33] = assay: Antimicrobial activity against Escherichia coli K-12 ER2718 assessed as effect on planktonic growth at PC50 after 2 to 24 hrs by colony count method; format: organism-based; conditions: in vivo
Acinetobacter baumannii [34] = assay: Antimicrobial activity against Acinetobacter baumannii 19606 assessed as effect on planktonic growth at PC50 after 2 to 24 hrs by colony count method; design: species or system ATCC 19606
Escherichia coli [35] = assay: Antimicrobial activity against Escherichia coli K-12 ER2718 assessed as effect on planktonic growth at PC25 after 2 to 24 hrs by colony count method; format: organism-based
Acinetobacter baumannii [36] = assay: Induction of biofilm formation in Acinetobacter baumannii 19606 at 50 uM after 24 hrs by crystal violet staining-based assay relative to control; format: functional, ATCC 19606 = CIP 70.34 = JCM 6841; how it was run: as §3
Acinetobacter baumannii [37] = assay: Antimicrobial activity against Acinetobacter baumannii 19606 assessed as effect on planktonic growth at PC25 after 2 to 24 hrs by colony count method; design: species or system ATCC 19606
Escherichia coli [38] = assay: Induction of biofilm formation in Escherichia coli K-12 ER2718 at 50 uM after 24 hrs by crystal violet staining-based assay relative to control; format: functional; how it was run: as §3
Escherichia coli [39] = assay: Antimicrobial activity against Escherichia coli K-12 ER2718 assessed as effect on planktonic growth at PC25 after 2 to 24 hrs; format: organism-based
Acinetobacter baumannii [40] = assay: Antimicrobial activity against Acinetobacter baumannii 19606 assessed as effect on planktonic growth at PC50 after 2 to 24 hrs; design: species or system ATCC 19606
Escherichia coli [41] = assay: Antimicrobial activity against Escherichia coli K-12 ER2718 assessed as effect on planktonic growth at 50 uM after 2 to 24 hrs; format: organism-based; how it was run: as §2
Acinetobacter baumannii [42] = assay: Antimicrobial activity against Acinetobacter baumannii 19606 assessed as effect on planktonic growth at PC25 after 2 to 24 hrs; design: species or system ATCC 19606
Escherichia coli [43] = assay: Antimicrobial activity against Escherichia coli K-12 ER2718 assessed as effect on planktonic growth at PC50 after 2 to 24 hrs; format: organism-based
Acinetobacter baumannii [44] = assay: Antimicrobial activity against Acinetobacter baumannii 19606 assessed as effect on planktonic growth at PC75 after 2 to 24 hrs by colony count method; design: species or system ATCC 19606
Acinetobacter baumannii [45] = assay: Antimicrobial activity against Acinetobacter baumannii 19606 assessed as effect on planktonic growth at PC75 after 2 to 24 hrs; design: species or system ATCC 19606

Structure (SMILES): O=C(Cn1cc(Cc2c(Br)[nH]c3ccccc23)nn1)Nc1ccccc1
- Activity (Staphylococcus aureus [1]): Non-toxic
- Activity (Staphylococcus aureus [2]): Non-toxic
- Activity (Acinetobacter baumannii [3]): Non-toxic
- inhibition at 150 µM (Escherichia coli [4]): 12%
- Activity (Escherichia coli [5]): Non-toxic
- Activity (Staphylococcus aureus [6]): Non-toxic
- IC50 (Acinetobacter baumannii [7]): 326 µM
- Activity (Staphylococcus aureus [8]): Non-toxic
- Activity (Staphylococcus aureus [9]): Non-toxic
- Activity (Staphylococcus aureus [10]): Non-toxic
- Activity (Staphylococcus aureus [11]): Non-toxic
- Activity (Staphylococcus aureus [12]): Non-toxic
- Activity (Acinetobacter baumannii [13]): Non-toxic
- Activity (Staphylococcus aureus [14]): Non-toxic
- Activity (Staphylococcus aureus [15]): Non-toxic
- IC50 (Staphylococcus aureus [16]): 151 µM
- Activity (Escherichia coli [17]): Non-toxic
- Activity (Staphylococcus aureus [18]): Non-toxic
- Activity (Staphylococcus aureus [19]): >50%

Structure (SMILES): CCCCCCNC(=O)Cn1cc(Cc2c(Br)[nH]c3ccccc23)nn1
- Activity (Acinetobacter baumannii [3]): Non-toxic
- Activity (Staphylococcus aureus [20]): Non-toxic
- Activity (Staphylococcus aureus [21]): Non-toxic
- Activity (Staphylococcus aureus [22]): Non-toxic
- Activity (Staphylococcus aureus [23]): <50%
- inhibition at 150 µM (Staphylococcus aureus [24]): < 5%
- inhibition at 150 µM (Escherichia coli [4]): < 5%
- Activity (Escherichia coli [5]): Non-toxic
- inhibition at 150 µM (Acinetobacter baumannii [25]): 17%
- Activity (Staphylococcus aureus [9]): Non-toxic
- Activity (Staphylococcus aureus [10]): Non-toxic
- Activity (Staphylococcus aureus [11]): Non-toxic
- Activity (Staphylococcus aureus [26]): Non-toxic
- Activity (Staphylococcus aureus [27]): Non-toxic
- Activity (Staphylococcus aureus [12]): Non-toxic
- Activity (Acinetobacter baumannii [13]): Non-toxic
- Activity (Staphylococcus aureus [28]): Non-toxic
- Activity (Staphylococcus aureus [29]): Non-toxic
- Activity (Escherichia coli [17]): Non-toxic

Structure (SMILES): CCCCCCCc1ccc(C(=O)NCCn2cc(Cc3c(Br)[nH]c4ccccc34)nn2)cc1
- Activity (Staphylococcus aureus [1]): Non-toxic
- Activity (Staphylococcus aureus [2]): Non-toxic
- Activity (Acinetobacter baumannii [3]): Non-toxic
- Activity (Acinetobacter baumannii [30]): Non-toxic
- Activity (Staphylococcus aureus [20]): Non-toxic
- Activity (Staphylococcus aureus [21]): Non-toxic
- Activity (Staphylococcus aureus [22]): Non-toxic
- Activity (Staphylococcus aureus [23]): >50%
- Activity (Escherichia coli [31]): Non-toxic
- Activity (Escherichia coli [32]): Non-toxic
- Activity (Escherichia coli [33]): Non-toxic
- Activity (Escherichia coli [5]): Non-toxic
- Activity (Staphylococcus aureus [6]): Non-toxic
- Activity (Acinetobacter baumannii [34]): Non-toxic
- Activity (Escherichia coli [35]): Non-toxic
- Activity (Acinetobacter baumannii [36]): <50%
- Activity (Staphylococcus aureus [8]): Non-toxic
- Activity (Acinetobacter baumannii [37]): Non-toxic
- Activity (Staphylococcus aureus [9]): Non-toxic
- Activity (Escherichia coli [38]): <50%
- Activity (Staphylococcus aureus [10]): Non-toxic
- Activity (Staphylococcus aureus [11]): Non-toxic
- Activity (Escherichia coli [39]): Non-toxic
- Activity (Staphylococcus aureus [26]): Non-toxic
- Activity (Staphylococcus aureus [27]): Non-toxic
- Activity (Acinetobacter baumannii [40]): Non-toxic
- Activity (Staphylococcus aureus [12]): Non-toxic
- Activity (Acinetobacter baumannii [13]): Non-toxic
- Activity (Staphylococcus aureus [14]): Non-toxic
- Activity (Staphylococcus aureus [28]): Non-toxic
- Activity (Escherichia coli [41]): Non-toxic
- Activity (Staphylococcus aureus [15]): Non-toxic
- Activity (Staphylococcus aureus [29]): Non-toxic
- Activity (Escherichia coli [17]): Non-toxic
- Activity (Acinetobacter baumannii [42]): Non-toxic
- Activity (Escherichia coli [43]): Non-toxic
- Activity (Acinetobacter baumannii [44]): Non-toxic
- Activity (Staphylococcus aureus [18]): Non-toxic
- Activity (Acinetobacter baumannii [45]): Non-toxic
- Activity (Staphylococcus aureus [19]): <50%
